Publication PMC6718330 (European journal of medicinal chemistry, 2019)
“Also recorded” adds a separate entry of the source.

Tests used:
[1] = system: cruzain and rhodesain; test: Primary screen of the MMV400 at 5 µM against cruzain and rhodesain; format: biochemical, Trypanosoma cruzi; Trypanosoma brucei; details: primary screen at 5 µM
How it was run: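 Fluorimetric screen of the library at 5 µM against recombinant cruzain and rhodesain (1 nM each). Substrate was 2.5 µM Z-FR-AMC in 0.1 M sodium acetate pH 5.5 with 0.01% Triton X-100 and 1 mM β-mercaptoethanol. Runs had no pre-incubation or 10 min enzyme–compound pre-incubation, two duplicates each. AMC release was read at 340/440 nm for 5 min at 12 s intervals; DMSO and E-64 served as controls.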

[2] = system: T.cruzi (Y strain); test: Trypomastigote release from T. cruzi-infected peritoneal macrophages; format: cell-based, Trypanosoma cruzi; details: 50 µM
[3] = target: T1, cruzain (Trypanosoma cruzi, UniProt P25779); test: Aggregation assays against cruzain; format: biochemical; details: for Sensitivity of inhibition to pre-incubation with BSA: BSA 2 mg/mL in Triton X-100 0.001%; for Sensitivity of inhibition to detergent (Triton X-100): absence, 0.01% and 0.1% Triton X-100, 10 min pre-incubation with cruzain
How it was run: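 Recombinant cruzain (1 nM) was pre-incubated with the test compound for 10 min at room temperature, with no Triton X-100, 0.01% or 0.1% Triton X-100. Percent inhibition was compared across detergent levels. In a BSA variant, compound sat 5 min with BSA (2 mg/mL in 0.001% Triton), then 5 min with cruzain, before substrate was added, run alongside a BSA-free control. Fluorogenic Z-FR-AMC read-out was at 340/440 nm.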

[4] = target: T1, cruzain; test: Cruzain enzymatic assay; format: biochemical; details: for Mechanism of inhibition against cruzain: Lineweaver-Burk plots
[5] = target: rat cathepsin B (Rattus norvegicus, UniProt P00787); test: Cathepsin B inhibition assay; format: biochemical; details: read-out: Inhibition of cathepsin B (greatest observed)
How it was run: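 Buffer: 100 mM sodium phosphate, 100 mM NaCl, 1 mM EDTA, 1 mM DTT, 0.01% CHAPS, 25°C. Test compound at 100 µM or 50 µM, with or without 5 min enzyme pre-incubation. Fluorescence at 380/440 nm for 15 min. Percent inhibition versus 2% DMSO; E64 1 µM positive control. Two independent experiments, each in triplicate.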

[6] = system: Nitric oxide levels in macrophage culture; test: Nitric oxide detection; format: cell-based, mouse; details: culture supernatant after 11 days; 12 at 3.125 µM, IFN-γ 100 ng/mL
How it was run: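 Peritoneal macrophages from thioglycolate-elicited female C57BL/6 mice (8–10 wk) were plated at 2 × 10^5/well, adhered 3 h, then rested overnight. They were infected 2 h with Y-strain T. cruzi trypomastigotes (5:1 parasite:cell), washed, then given test compound or IFN-γ at 37°C, 5% CO2. Day-11 supernatant plus Griess reagent, 10 min, A540 for nitrite. Three independent experiments in triplicate; mean ± SEM.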

[7] = system: Peritoneal macrophages of C57BL/6 mice; test: LDH cytotoxicity assay in peritoneal macrophages; format: cell-based, mouse; details: 3.125 µM, 24 h
[8] = target: rhodesain (Trypanosoma brucei rhodesiense, UniProt Q95PM0); test: Rhodesain enzymatic assay; format: biochemical

T1 sequence (P25779 123-467): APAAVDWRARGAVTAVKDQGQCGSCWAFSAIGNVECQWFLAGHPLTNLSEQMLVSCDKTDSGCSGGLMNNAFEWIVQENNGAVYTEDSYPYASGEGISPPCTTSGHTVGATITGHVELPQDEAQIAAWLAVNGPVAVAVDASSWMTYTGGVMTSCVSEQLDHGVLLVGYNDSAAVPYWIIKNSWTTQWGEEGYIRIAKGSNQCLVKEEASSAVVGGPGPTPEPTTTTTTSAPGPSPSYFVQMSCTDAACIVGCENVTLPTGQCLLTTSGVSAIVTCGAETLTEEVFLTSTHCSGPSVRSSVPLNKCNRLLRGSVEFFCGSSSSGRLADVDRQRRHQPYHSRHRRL
Chain of rat cathepsin B (P00787 80-339): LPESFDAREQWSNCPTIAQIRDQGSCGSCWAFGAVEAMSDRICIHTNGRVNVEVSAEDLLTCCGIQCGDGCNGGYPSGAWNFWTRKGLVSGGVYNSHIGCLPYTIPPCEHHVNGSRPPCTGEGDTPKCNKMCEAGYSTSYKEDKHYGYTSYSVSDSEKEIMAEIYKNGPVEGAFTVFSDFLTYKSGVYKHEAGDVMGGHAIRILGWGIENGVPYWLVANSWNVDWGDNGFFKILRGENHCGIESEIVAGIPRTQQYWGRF

Molecule: CCOc1ccc(/C=C/c2nc(=O)c3ccccc3o2)cc1 [Compound 1]
- Over 50% cruzain and rhodesain inhibition? [1]: yes

Molecule: COCCNC(=O)c1ccc(OC2CCN(Cc3ccc(F)c(F)c3)CC2)c(Cl)c1 [Compound 15]
- Over 50% cruzain and rhodesain inhibition? [1]: yes
- Trypanocidal activity in initial screen [2]: trypanocidal activity

Molecule: CCOc1cccc(C(=O)Nc2ccc(-c3nc4ccccc4[nH]3)cc2)c1 [Compound 6]
- Over 50% cruzain and rhodesain inhibition? [1]: yes
- Fluorescence in the assays (signal interference) [3]: displayed fluorescence in the assays
- Sensitivity of inhibition to pre-incubation with BSA [3]: sensitive to pre-incubation with bovine serum albumin
- Sensitivity of inhibition to detergent (Triton X-100) [3]: highly sensitive to Triton
- Hill slope of dose-response curve ([4]; cruzain dose-response curve): 3.9

Molecule: Cc1cc(Nc2ccc(C)c(Cl)c2)n2nc(C(F)(F)F)nc2n1 [Compound 3]
- Over 50% cruzain and rhodesain inhibition? [1]: no

Molecule: c1ccc(-c2ccc(-c3nc4ccccc4[nH]3)cc2)cc1 [Compound 5]
- Over 50% cruzain and rhodesain inhibition? [1]: yes
- Fluorescence in the assays (signal interference) [3]: displayed fluorescence in the assays
- Sensitivity of inhibition to pre-incubation with BSA [3]: sensitive to pre-incubation with bovine serum albumin
- Sensitivity of inhibition to detergent (Triton X-100) [3]: highly sensitive to Triton

Molecule: Cc1nc2ccccc2c(O)c1CC=C(Cl)Cl [Compound 4]
- Over 50% cruzain and rhodesain inhibition? [1]: yes

Molecule: COc1ccc2sc(N(Cc3cccnc3)C(=O)c3ccc(C#N)cc3)nc2c1 [Compound 13]
- Over 50% cruzain and rhodesain inhibition? [1]: yes

Molecule: FC(F)(F)c1cccc(CNC2CCN(CCc3ccccc3)CC2)c1 [Compound 14]
- Over 50% cruzain and rhodesain inhibition? [1]: yes

Molecule: CC(=O)c1ccc(NC(=O)CSc2nc(-c3ccccc3Cl)ns2)cc1 [Compound 10]
- Over 50% cruzain and rhodesain inhibition? [1]: yes

Molecule: CCOC(=O)c1c(C)n(-c2ccccc2)c2ccc(OC(=O)c3cc(OC)c(OC)c(OC)c3)cc12 [Compound 9]
- Over 50% cruzain and rhodesain inhibition? [1]: yes

Molecule: c1ccc(CNc2nc(Nc3ccccc3)nc3ccccc23)cc1 [Compound 7]
- Over 50% cruzain and rhodesain inhibition? [1]: yes
- Trypanocidal activity in initial screen [2]: trypanocidal activity
- Detergent sensitivity of inhibition at 50 µM ([3]; 50 µM compound): some detergent-sensitivity
- Sensitivity of inhibition to pre-incubation with BSA [3]: not sensitive to detergent nor BSA incubation
- inhibition at 100 µM [5]: 29%
- Mechanism of inhibition against cruzain [4]: competitive inhibition

Molecule: COCCNCC(O)Cn1c2ccc(Cl)cc2c2cc(Cl)ccc21 (stereo not shown) [Compound 8]
- Over 50% cruzain and rhodesain inhibition? [1]: no
- Sensitivity of inhibition to pre-incubation with BSA [3]: sensitive to pre-incubation with bovine serum albumin
- Sensitivity of inhibition to detergent (Triton X-100) [3]: highly sensitive to Triton

Molecule: Cl.Cl.Clc1cc(Br)ccc1-c1ccc(CNCC2CCNCC2)o1 [Compound 12, 1-[5-(4-Bromo-2-chlorophenyl)-2-furyl]-N-(4-piperidinylmethyl)methanamine dihydrochloride]
- Over 50% cruzain and rhodesain inhibition? [1]: no
- Trypanocidal activity in initial screen [2]: trypanocidal activity
- Sensitivity of inhibition to pre-incubation with BSA [3]: not sensitive to detergent nor BSA incubation
- Mechanism of inhibition against cruzain [4]: competitive inhibition
- Nitric oxide production [6]: independent of NO release
- Cytotoxicity against macrophages (LDH levels) [7]: low toxicity against murine macrophages; also recorded: did not exhibit cytotoxic activity

Molecule: Cc1ccc(C(=O)c2oc3ccc4c(C)cc(=O)oc4c3c2C)cc1 [Compound 11]
- Over 50% cruzain and rhodesain inhibition? [1]: yes

Molecule: Cn1c(=O)n(C)c2cc(CNCCNc3ccnc4cc(Cl)ccc34)ccc21 [Compound 2]
- Over 50% cruzain and rhodesain inhibition? [1]: yes
- Trypanocidal activity in initial screen [2]: trypanocidal activity
- Sensitivity of inhibition to pre-incubation with BSA [3]: not sensitive to detergent nor BSA incubation
- Ki [8]: 1.4 µM
- Mechanism of inhibition versus rhodesain ([8]; Lineweaver-Burk plots): mixed mechanism; also recorded: mixed-type inhibitor

B1: IFN-γ: Interferon gamma (100 ng/mL, Sigma) used to stimulate macrophages as comparison treatment (protein, UniProt P01579 24-161, looked up)
Interferon gamma: QDPYVKEAENLKKYFNAGHSDVADNGTLFLGILKNWKEESDRKIMQSQIVSFYFKLFKNFKDDQSIQKSVETIKEDMNVKFFNSNKKKRDDFEKLTNYSVTDLNVQRKAIHELIQVMAELSPAAKTGKRKRSQMLFRG
- Nitric oxide production [6]: increased
